Where no end group is shown, it is not given here.
What was measured:
[1] = test system: NOD mouse type A insulin-reactive CD4 T cells; assay: IL-2 secretion; type: cell-based; conditions: sample titration, IL-2 after 24 h (Fig. 2A)
Procedure, shortened: (§1)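 Equal numbers of T-cell hybridomas or TCR-transduced avatars and paraformaldehyde-fixed M12.C3.g7 (IAg7) B-lymphoma APCs are cultured overnight with peptide titrations up to 100 μg/mL. Peptides have B:19 C→A and are >95% pure, with an IAg7-binding HEL peptide as negative control. IL-2 is read by HT-2 growth/survival or ELISA. Potency is the log10 shift of parallel third-order polynomial fits versus WT8E9R (=1), averaged over three titrations.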

[2] = test system: NOD mouse type B insulin-reactive CD4 T cells; assay: IL-2 secretion; type: cell-based; conditions: sample titration, IL-2 after 24 h (Fig. 2A)
Procedure, shortened: as §1

[3] = test system: CD4 T cells of human T1D patients; conditions: HLA-DQ8; ref [14], [15]; cited from earlier work
[4] = test system: IA^g7; conditions: natural R at p9; ref [16]; cited from earlier work

## 8E9E: soluble mutated B:12–22 peptide, p9 R to E, B:19 C changed to A
[1]
  potency relative to WT8E9R: about 100 ×
[2]
  potency compared with WT8E9R: no better than the WT peptide

## B:11–23 peptide: versions of the B:11–23 peptide (identical between mice and humans) presented by DQ8 (LVEALYLVCGERG; ends and bridges not checked; UniProt P01308 35-47, looked up, fragment)
[3]
  human T-cell response to peptide bound to DQ8: only when B:22R is mutated to E

## B:22R to E mutated peptide: B:9–23 peptide with B:22R (p9) mutated to E, earlier work
[3]
  human T-cell response to peptide bound to DQ8: dramatically improved T-cell response

## SHLVEALYLVCGERG [B:9–23]
[4]
  binding to IA^g7 in R3: greatly interferes with binding
